Data taken from ChEMBL document CHEMBL4665832, “Benzylidene thiazolidinediones: Synthesis, in vitro investigations of antiproliferative mechanisms and in vivo efficacy determination in combination with Imatinib” (Bioorg Med Chem Lett, 2020).
Calls of active or inactive are those of the source. No cut-off for these calls is given here.

Tests used:
[1] = Cytotoxicity against hepatocytes (unknown origin) assessed as cell growth by MTT assay relative to control; assay type: cell-based, Hepatocyte; set-up: concentration or dose not given beside the values
K562 [2] = experiment: Potentiation of imatinib-induced antitumor activity against human K562 cells xenografted in mouse assessed as reduction in tumor volume at 100 mg/kg, ip administered for 30 days co-treated with imatinib at 100 mg/kg and measured every day for 30 days; assay type: functional, organism-based; details: time 30.0 day
How it was run: (§1)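 Mice implanted subcutaneously in the right rear flank with 6 × 10⁶ K562 cells/100 μl in 50% matrigel. Dosed intraperitoneally: compound alone 200 mg/kg, or compound 100 mg/kg plus imatinib 100 mg/kg; controls were imatinib 100 mg/kg and saline. Tumour volume tracked over time, n = 6. Dunnett's test against control.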

K562 [3] = experiment: Downregulation of PCNA expression in human K562 cells at 20 uM measured after 72 hrs by Western blot analysis; assay type: functional, cell-based
How it was run: (§2)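 K562 cells treated at 10 or 20 µM for 24, 48 or 72 h. PCNA and cyclin D1 detected by Western blot, bands quantified and normalised to actin. Means of three separate experiments, SD, P < 0.05.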

K562 [4] = experiment: Potentiation of imatinib-induced anticancer activity against human K562 cells assessed as cell growth inhibition at 1 uM by MTT assay (reference value: 71%); assay type: functional; details: read-out: GI
K562 [5] = experiment: Cell cycle arrest in human K562 cells assessed as decrease in cells accumulation at S phase at 5 to 20 uM measured by flow cytometry analysis; assay type: functional, cell-based; details: dose microM 5-20, time hrs 24-72, TDE = time-dependent effect
How it was run: (§3)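 K562 cells exposed to 5, 10 or 20 µM and sampled at 24, 48 and 72 h. Phase distribution (G0/G1, S, G2/M) measured by flow cytometry. Untreated and DMSO vehicle controls. SEM of n = 3. Two-tailed t-test, P < 0.05.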

K562 [6] = experiment: Downregulation of PCNA expression in human K562 cells at 10 to 20 uM measured after 24 hrs by Western blot analysis; assay type: functional, cell-based; details: dose microM 10-20, time 24.0 hrs; how it was run: as §2
PC-3 = experiment: Antiproliferative activity against human PC-3 cells assessed as cell growth inhibition; assay type: functional
How it was run: (§4)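 Cell lines screened for growth inhibition and GI₅₀ derived. Each value is the mean of 3 independent experiments.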

K562 [7] = experiment: Downregulation of cyclin-D1 expression in human K562 cells at 10 to 20 uM measured after 48 to 72 hrs by Western blot analysis; assay type: functional, cell-based; details: dose microM 10-20, time hrs 48-72; how it was run: as §2
K562 [8] = experiment: Cell cycle arrest in human K562 cells assessed as decrease in cells accumulation at G2/M phase measured after 24 to 72 hrs by flow cytometry analysis; assay type: functional, cell-based; details: dose microM 5-20, time hrs 24-72; how it was run: as §3
K562 [9] = experiment: Cell cycle arrest in human K562 cells assessed as increase in cells accumulation at G0/G1 phase measured after 24 to 72 hrs by flow cytometry analysis; assay type: functional, cell-based; details: dose microM 5-20, time hrs 24-72; how it was run: as §3
KB = experiment: Antiproliferative activity against human KB cells assessed as cell growth inhibition; assay type: functional; how it was run: as §4
MCF7 = experiment: Antiproliferative activity against human MCF7 cells assessed as cell growth inhibition; assay type: functional; how it was run: as §4
U-937 = experiment: Antiproliferative activity against human U-937 cells assessed as cell growth inhibition; assay type: functional; how it was run: as §4
K562 [10] = experiment: Antiproliferative activity against human K562 cells assessed as cell growth inhibition; assay type: functional; how it was run: as §4
[11] = Acute toxicity in po dosed mouse assessed as body weight loss; assay type: organism-based; details: in vivo
How it was run: (§5)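 Healthy mice were given oral doses that increased over the study period. Each higher dose was given only if the previous dose was well tolerated. All animals were monitored for body weight loss, behavioural changes and mortality to set the maximum tolerated dose.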

MOLT-4 = experiment: Antiproliferative activity against human MOLT-4 cells assessed as cell growth inhibition; assay type: functional; how it was run: as §4
Jurkat = experiment: Antiproliferative activity against human Jurkat cells assessed as cell growth inhibition; assay type: functional; how it was run: as §4
K562 [12] = experiment: Cell cycle arrest in human K562 cells assessed as decrease in cells accumulation at S phase measured after 24 to 72 hrs by flow cytometry analysis; assay type: functional, cell-based; details: dose microM 5-20, time hrs 24-72; how it was run: as §3
[13] = Antiproliferative activity against human GURAV cells assessed as cell growth inhibition; assay type: functional; how it was run: as §4
K562 [14] = experiment: Anticancer activity against human K562 cells assessed as cell growth inhibition at 1 uM by MTT assay relative to control; assay type: functional; details: read-out: GI
How it was run: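 K562 cells given imatinib 1 µM or test compound 1 µM alone, or imatinib 1 µM plus test compound 1 µM. Proliferation read by MTT assay and expressed as % inhibition.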

K562 [15] = experiment: Downregulation of PCNA expression in human K562 cells at 10 to 20 uM measured after 48 hrs by Western blot analysis; assay type: functional, cell-based; details: dose microM 10-20, time 48.0 hrs; how it was run: as §2
HL-60 = experiment: Antiproliferative activity against human HL-60 cells assessed as cell growth inhibition; assay type: functional; how it was run: as §4
K562 [16] = experiment: Cell cycle arrest in human K562 cells assessed as accumulation at S phase at 5 uM measured after 24 hrs by flow cytometry analysis; assay type: functional, cell-based
How it was run: (§6)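 K562 cells exposed to 5 µM for 24 h, then cell-cycle phase distribution measured by flow cytometry. Untreated cells served as negative control and DMSO as vehicle control. SEM of n = 3. Two-tailed Student's t-test, P < 0.05.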

K562 [17] = experiment: Cell cycle arrest in human K562 cells assessed as decrease in cells accumulation at G2/M phase at 5 to 20 uM measured by flow cytometry analysis; assay type: functional, cell-based; details: dose microM 5-20, time hrs 24-72, TDE = time-dependent effect; how it was run: as §3
K562 [18] = experiment: Antitumor activity against human K562 cells xenografted in mouse assessed as reduction in tumor volume at 200 mg/kg, ip administered for 30 days and measured every day for 30 days; assay type: functional, organism-based; details: time 30.0 day; how it was run: as §1
[19] = Acute toxicity in po dosed mouse assessed as maximum tolerated dose; assay type: organism-based; details: in vivo; how it was run: as §5
K562 [20] = experiment: Cell cycle arrest in human K562 cells assessed as accumulation at G0/G1 phase at 5 uM measured after 24 hrs by flow cytometry analysis; assay type: functional, cell-based; how it was run: as §6
K562 [21] = experiment: Cell cycle arrest in human K562 cells assessed as accumulation at G2/M phase at 5 uM measured after 24 hrs by flow cytometry analysis; assay type: functional, cell-based; how it was run: as §6
K562 [22] = experiment: Cell cycle arrest in human K562 cells assessed as increase in cells accumulation at G0/G1 phase at 5 to 20 uM measured by flow cytometry analysis; assay type: functional, cell-based; details: dose microM 5-20, time hrs 24-72, TDE = time-dependent effect; how it was run: as §3
K562 [23] = experiment: Downregulation of cyclin-D1 expression in human K562 cells at 10 to 20 uM measured after 24 hrs by Western blot analysis; assay type: functional, cell-based; details: dose microM 10-20, time 24.0 hrs; how it was run: as §2
[24] = Acute toxicity in po dosed mouse assessed as mortality; assay type: organism-based; details: in vivo; how it was run: as §5
HOP-62 = experiment: Antiproliferative activity against human HOP-62 cells assessed as cell growth inhibition; assay type: functional; how it was run: as §4
K562 [25] = experiment: Induction of apoptosis in human K562 cells assessed as increase in activated caspase-3 expression at 5 to 20 uM measured after 72 hrs by Western blot analysis; assay type: functional, cell-based; details: dose microM 5-20, time 72.0 hrs
How it was run: (§7)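 K562 cells treated 72 h at 5, 10 or 20 µM alongside DMSO vehicle control. Cleaved PARP1 and caspase 3 detected by Western blot and normalised to actin. Means of at least two experiments, SD.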

K562 [26] = experiment: Induction of apoptosis in human K562 cells assessed as increase in cleaved PARP1 expression at 5 to 20 uM measured after 72 hrs by Western blot analysis; assay type: functional, cell-based; details: dose microM 5-20, time 72.0 hrs; how it was run: as §7
K562 [27] = experiment: Downregulation of PCNA expression in human K562 cells at 10 to 20 uM measured after 48 to 72 hrs by Western blot analysis; assay type: functional, cell-based; details: dose microM 10-20, time hrs 48-72; how it was run: as §2
DU-145 = experiment: Antiproliferative activity against human DU-145 cells assessed as cell growth inhibition; assay type: functional; how it was run: as §4
MDA-MB-435 = experiment: Antiproliferative activity against human MDA-MB-435 cells assessed as cell growth inhibition; assay type: functional; how it was run: as §4

SMILES	viability [1]	Activity (K562 [2])	inhibition of growth at 1 µM (K562 [4])	Activity (K562 [5])	inhibition (K562 [6])	GI50 (PC-3)	Activity (K562 [8])	Activity (K562 [9])	GI50 (KB)	GI50 (MCF7)	GI50 (U-937)	GI50 (K562 [10])	Activity [11]	GI50 (MOLT-4)	GI50 (Jurkat)	Activity (K562 [12])	GI50 [13]	inhibition of growth at 1 µM (K562 [14])	GI50 (HL-60)	Activity (K562 [16])	also measured
O=C(COc1ccc(/C=C2\SC(=O)NC2=O)cc1)Nc1ccc(F)cc1F	> 70%	Active	79%	Tde	inactive	> 100 µM	Dose-dependent effect	Dose-dependent effect	> 100 µM	65.8 µM	35.6 µM	0.9 µM	Non-Toxic	40.3 µM	34.6 µM	Dose-dependent effect	61.4 µM	62%	47.8 µM	Active	inhibition (K562 [3]): Active; inhibition (K562 [7]): Active; inhibition (K562 [15]): inactive; Activity (K562 [17]): Tde; Activity (K562 [18]): Active; MTD [19]: 2000 mg/kg; Activity (K562 [20]): Active; Activity (K562 [21]): Active; Activity (K562 [22]): Tde; inhibition (K562 [23]): inactive; Activity [24]: Non-Toxic; GI50 (HOP-62): > 100 µM
O=C(COc1ccc(/C=C2\SC(=O)NC2=O)cc1)Nc1ccc(Cl)cc1C(F)(F)F	> 70%	Active	82%	Tde	inactive	> 100 µM	Dose-dependent effect	Dose-dependent effect	> 100 µM	49.7 µM	67.5 µM	0.23 µM	Non-Toxic	32.5 µM	28.9 µM	Dose-dependent effect	86.8 µM	65%	56.7 µM	Active	Activity (K562 [25]): Dose-dependent effect; Activity (K562 [26]): Dose-dependent effect; inhibition (K562 [27]): Active; Activity (K562 [17]): Tde; Activity (K562 [18]): Active; MTD [19]: 2000 mg/kg; Activity (K562 [20]): Active; Activity (K562 [21]): Active; Activity (K562 [22]): Tde; inhibition (K562 [23]): inactive; Activity [24]: Non-Toxic; GI50 (HOP-62): > 100 µM
O=C(COc1ccc(/C=C2\SC(=O)NC2=O)cc1)Nc1cccc(C(F)(F)F)c1	> 70%										49.1 µM			47.3 µM	26.5 µM				73.3 µM		GI50 (DU-145): 59.2 µM; GI50 (MDA-MB-435): > 100 µM
